The text below walks through data of paper PMC7496803 (Chemistry (Weinheim an Der Bergstrasse, Germany), 2020).

One data set concerns HeLa cells. Kind of data set: Phototoxicity, resazurin cell viability assay after 525 nm irradiation. It counts as cell-based. Put shortly:
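HeLa, 2×10^4 per well in DMEM (2.5 % FBS), 21 h before dosing. Turn-off or turn-on peptide photosensitizers in water/12.5 % MeCN, 4.00–0.03 μm final, triplicate, 2 h. Irradiated at 525 nm by LED array, 69.4±0.6 W m−2 for 160 s, then 18 h. Resazurin fluorescence viability; IC50 by four-parameter variable-slope log(inhibitor)–response fit; untreated and vehicle controls; ≥2 independent experiments.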

For another data set, the system named is PC-3 cells. Kind of data set: Phototoxicity, resazurin cell viability assay after 525 nm irradiation. It counts as cell-based. On the technique in general: Alamar Blue is a resazurin reagent that responds to reducing activity.
The conditions of data set [1]: in MeOH; cited from earlier work.

For `CCCCCCCCCCCCCCCC(=O)NCCCC[C@H](NC(=O)[C@H](CSCC(=O)NCc1cn(CCOc2ccc(C3=C4C(C)=C(I)C(C)=[N+]4[B-](F)(F)n4c(C)c(I)c(C)c43)cc2)nn1)NC(=O)c1ccc(-c2nnc(C)c3c2CCC(O)CCC3)cc1)C(=O)N[C@@H](CCCNC(=N)N)C(=O)N[C@@H](CCCNC(=N)N)C(=O)N[C@@H](CCCNC(=N)N)C(=O)N[C@@H](CCCNC(=N)N)C(N)=O` (stereo partly shown) [6ON, [TCO:Tz]‐C(2I‐BODIPY)‐K(PA)RRRR‐CONH2], the “phototoxicity variation turn-off/turn-on (IC50 6OFF / IC50 6ON)” value in the data set with HeLa cells was determined as 3.8 fold. The “OFF/ON ratio (IC50 6OFF / IC50 6ON)” value in the data set with PC-3 cells is reported as 3.3 fold.
Take `O=C([O-])c1c(Cl)c(Cl)c(Cl)c(Cl)c1-c1c2cc(I)c(=O)c(I)c-2oc2c(I)c([O-])c(I)cc12.[Na+].[Na+]` [rose bengal]: the “Φ Δ of the reference photosensitizers” value in data set [1] is 0.76.
Turning to Erythrosine B, in data set [1], the “Φ Δ of the reference photosensitizers” value is given as 0.6.
